Screen size: about 300,000 compounds; about 4,400 (1.5%) were called active. This is one part of a sample in which actives are shown more often than they occur.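 The calls were made as follows: active = mean inhibition across valid replicates above about 55% (limit read from the data); inconclusive = mean below that limit but half or more replicates reach it; inactive = mean below it, under half of replicates reach it.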

This experiment can be described thus: Trypanosoma cruzi replication blockers in host cells – luminescence, NIH3T3 host cells, primary screen (AID 1885).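 Also: signal also drops with host cell toxicity which is not excluded here; 0% = plate median of DMSO wells and 100% = zero luminescence signal; higher percent means less beta-gal luminescence so fewer parasites.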 The conditions noted are these: T. cruzi beta-gal in NIH3T3, luminescence, 90 h; hits give high values; concentration not given here. Summed up: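 Read-out: Parasite load inhibition, % | Test system: Mouse NIH/3T3 fibroblasts infected with β-gal-expressing T. cruzi Tulahuen C4 | Amount: 5,000 cells/well | Medium: DMEM, 2% fetal bovine serum | Signal: GalScreen β-gal luminescence, detergent lysis, 60 min | Timing: 3 h attach, ≥90 h co-culture | Also added: Tulahuen C4 trypomastigotes, 5000/well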
Regarding `OCC1(Cc2ccccc2)CCN(Cc2cc3ccccc3o2)CC1`, the inhibition was 16.6% (inactive).
Then `CCCOc1ccc(C(=O)C(CCC(CNCC)C(=O)c2ccc(OCCC)cc2)CNCC)cc1` (stereo not given), with 56% (active); and `O=C(NNS(=O)(=O)c1ccc([N+](=O)[O-])cc1)C1CCCCC1`, with -10.2% (inactive).
`c1ccc2c(NC3C4CC5CC(C4)CC3C5)nc(N3CCOCC3)nc2c1` (stereo not given): the inhibition is 54.9% (active).
For `O=C(N1CCCC1)C12CC3CC(C1)CC(C(=O)N1CCCC1)(C3)C2` the value was -14.8% (inactive).
Take `COC(=O)c1ccccc1NC(=S)NC(=O)c1ccccc1F`: the inhibition was -19.3% (inactive).
Then `COc1cc(NS(=O)(=O)c2ccc3ccccc3c2)c2ncccc2c1`, with 76.5% (active).
For `CCc1ccccc1NC(=O)CN(C)S(=O)(=O)c1ccc2c(c1)c(=O)n(C)c(=O)n2C` the value was -4.15% (inactive); for `CCC(=O)Nc1ccc2nn(-c3ccc(F)cc3)nc2c1`, 55.3% (active).
For `O=C(CNC(=O)c1cccnc1)N/N=C/c1cccnc1` the value was -1.7% (inactive).
Turning to `CN(C)CCCN(C(=O)c1ccc(S(=O)(=O)N2CCCc3ccccc32)cc1)c1nc2ccc(F)cc2s1`, the inhibition was 22.9% (inactive).
`O=S(=O)(Nc1cccc(-c2ccc(N3CCOCC3)nn2)c1)c1ccc(Cl)c(Cl)c1`: the inhibition is -4.53% (inactive).
For `COc1cc(CN2CCCC(C(=O)c3ccc(SC)cc3)C2)cc(Cl)c1O` (stereo not given) the value was 24.2% (inactive).
Regarding `O=C(COC(=O)c1ncc(Cl)c(Cl)c1Cl)NC1CCS(=O)(=O)C1` (stereo not given), the inhibition is -20.7% (inactive).
For `COc1cccc(-c2nc(CS(=O)(=O)CC(=O)NCCc3ccc(OC)c(OC)c3)c(C)o2)c1` the value was 21.5% (inactive); for `CC(C)Cc1nc(N2CCOCC2)c(C#N)c2c1CCC2`, 9.81% (inactive).
Take `CCOc1ccc(NC(=O)COc2ccc(C(=O)N3CCC(C(N)=O)CC3)cc2OC)cc1`: the inhibition is -10.5% (inactive).
As for `Cc1cc(C)c2nc(SCCC#N)nc(C)c2c1`, the inhibition was 1.26% (inactive).
As to `CCCCCN(C(=O)CCC(=O)OCCOc1ccc(OC)cc1)c1c(N)n(CCCC)c(=O)[nH]c1=O`, the inhibition was 8.8% (inactive).
On to `COc1ccc(C(CNC(=O)c2ccc(S(=O)(=O)Nc3ccccc3C)cc2)N2CCOCC2)cc1` (stereo not given), for which the inhibition was -0.159% (inactive).
For the compound `Cc1nc(N=C(N)N)nc2c(C)cccc12`, the inhibition was 56.5% (active).
Regarding `CSc1ccccc1NC(=O)C(C)N1C(=O)c2ccccc2S1(=O)=O` (stereo not given), the inhibition was -1.05% (inactive).
Then `COc1ccc(C2CC(c3ccc(C)cc3)Nc3nc(N)nn32)cc1` (stereo not given), with 61.3% (active); and `COc1cccc(CNC(=O)CCC2CCCN(Cc3ccc(OC(F)F)cc3)C2)c1` (stereo not given), with 49.4% (inactive); and `COc1ccccc1OCC(O)CN1CCOCC1` (stereo not given), with 1.66% (inactive).
Then `Cc1ccccc1-n1c(SCC(=O)NCc2cccs2)nnc1-c1ccncc1`, with 9.95% (inactive); and `CC(C)n1c(=O)[nH]c2cc(C(=O)Nc3ccccc3)ccc21`, with -5.92% (inactive); and `Cc1cccc([C@@H]2[C@@H]3C(=O)N(Cc4ccccc4)C(=O)[C@@H]3[C@]3(Cc4ccc(Cl)cc4)C(=O)N(c4cccc(Cl)c4)C(=O)N23)c1`, with -3.42% (inactive).
Then `COc1cccc(NC(=O)NCc2ccc(F)cc2)c1`, with 1.25% (inactive); and `Cc1ccc(S(=O)(=O)N2CCCC2C(=O)OCc2nc3sc(C)c(C)c3c(=O)[nH]2)cc1` (stereo not given), with -13% (inactive).
`CCC(=C/c1sc2ccc3ccccc3c2[n+]1C)/C=C1\Sc2ccc3ccccc3c2N1C`: the inhibition was 65.5% (active).
For `OC(COc1cccc2ccccc12)CN1CCN(c2ccccn2)CC1` (stereo not given) the value was -13.7% (inactive); for `CC(C)CC(O)C1CCN(C(=O)CCc2nnc(-c3ccc4c(c3)OCO4)o2)CC1` (stereo not given), 3.35% (inactive).
Then `O=C(Cc1ccc(F)cc1)NC1CCCC1`, with -10.7% (inactive); and `CCc1ccccc1NC(=O)c1ccc2snnc2c1`, with -10.4% (inactive).
For `COc1ccc(CNc2cc(C)cc(C)c2)cc1OC` the value was -0.404% (inactive); for `Clc1ccc(Nc2nc(-c3cccs3)cs2)nc1`, 42.7% (inactive); for `O=C(Cn1cnc2c(cnn2-c2ccccc2)c1=O)NCc1ccccc1`, -38.8% (inactive).
`CC1(C)Cc2c(C#N)c(SCc3nc4ccccc4[nH]3)nc(N3CCOCC3)c2CO1`: the inhibition was 23.1% (inactive).
For `COc1cccc(NC(=S)NCc2ccccn2)c1` the value was 4.96% (inactive); for `O=C(N/N=C/c1cc(Br)c(O)c([N+](=O)[O-])c1)C(O)(c1ccccc1)c1ccccc1`, -7.65% (inactive); for `O=C(NCCCN1CCOCC1)c1ccc([N+](=O)[O-])cc1[N+](=O)[O-]`, 64.7% (active).
Then `CCN1C(=O)[C@@H]2[C@@H](c3ccc(-c4cccc(Cl)c4)cc3)N3CCC[C@@]3(C(=O)OC)[C@@H]2C1=O`, with 4.08% (inactive).
Then `CCNC(=O)COC(=O)CCNC(=O)c1cccc(C)c1`, with 8.59% (inactive).
On to `COc1cc2c(cc1OC)C(C(=O)NCc1ccco1)C1c3ccccc3CCN1C2=O` (stereo not given), for which the inhibition is 7.27% (inactive).
Then `O=C(CN1CCN(C/C=C/c2ccccc2)CC1)Nc1ccc(F)cc1F`, with 32.3% (inactive); and `c1ccc2c(C[n+]3csc4ccccc43)cccc2c1`, with 59.8% (active); and `COc1ccc(Cl)cc1NC(=O)CN(C)C(=O)c1cc2ccccc2cc1OC`, with 12.8% (inactive).
Consider `CC1(C)S[C@@H]2[C@H](N=CN3CCCCCC3)C(=O)N2[C@H]1C(=O)O`, for which the inhibition is 4.45% (inactive).
On to `COc1ccc(-c2cc(C(=O)N3CCN(Cc4ccc5c(c4)OCO5)CC3)on2)cc1OC`, for which the inhibition is -12.7% (inactive).
Then `Cc1c(NC(=O)C(C)Oc2cccc(Cl)c2)c(=O)n(-c2ccccc2)n1C` (stereo not given), with -6.21% (inactive); and `Cc1ccc(S(=O)(=O)CCC(=O)Nc2nnc(CC(C)C)s2)cc1`, with -32% (inactive); and `CN(C)C(CNC(=O)c1cccc(S(=O)(=O)Nc2ccc(Br)cc2)c1)c1ccco1` (stereo not given), with 20.3% (inactive).
For `CN(C)CCCNC(=O)/C=C/c1ccc(OCc2c(F)cccc2Cl)cc1` the value was 55.5% (active); for `CSc1cccc(NC(=S)N(Cc2ccccc2)Cc2ccccn2)c1`, 2.49% (inactive).
Then `CCN(CC)CCN(C(=O)c1ccc(N2C(=O)CCC2=O)cc1)c1nc2cc3c(cc2s1)OCO3`, with 40.8% (inactive); and `CCN(CC)CCN(C(=O)c1ccc(S(=O)(=O)N2CCOCC2)cc1)c1nc2cc3c(cc2s1)OCCO3`, with 50.5% (inactive).
As for `CCN(CC)S(=O)(=O)c1ccc(C(=O)N2CCN(C3=NS(=O)(=O)c4ccccc43)CC2)cc1`, the inhibition is 0.744% (inactive).
Take `Nc1nc(Sc2ncccc2[N+](=O)[O-])n[nH]1`: the inhibition was -19.9% (inactive).
In the case of `Cc1cccc(OCC(O)CN2CCN(CCN3C(=O)c4cccc5cccc(c45)C3=O)CC2)c1C` (stereo not given), the inhibition was 67.1% (active).

The record behind these values is PubChem BioAssay AID1885 (Broad Institute, 2009).
